Results as given in ChEMBL document CHEMBL4765347, “Radiomodulatory effect of a non-electrophilic NQO1 inducer identified in a screen of new 6, 8-diiodoquinazolin-4(3H)-ones carrying a sulfonamide moiety” (Eur J Med Chem, 2020).
Active and inactive are the calls of the source. No cut-off for these calls is given here.

Columns and labels:
[1] = Toxicity in Swiss albino mouse assessed as effect on liver weight at 50 mg/kg, ip administered for 5 days and observed for 5 days; assay type: organism-based; conditions: in vivo, 120 h, time 5 day
Mus musculus [2] = assay: Antioxidant activity against radiation-induced Swiss albino mouse assessed as increase in Nrf2 level in liver at 50 mg/kg, ip administered for 5 days and irradiated with gamma radiation after 1 hr of compound administration by ELISA relative to control; assay type: functional; conditions: time 5 day
In short: (§1)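 Mice received 50 mg/kg/day i.p. in 10% DMSO for 5 days, plus whole-body 7 Gy 137Cs gamma (0.655 rad/s) 1 h after the last dose. On day 3, five mice per group were anesthetized with urethane. Livers were homogenized in ice-cold 0.1 M PBS pH 7.4. Nrf2 and NQO1 were measured by ELISA, lipid peroxidation as MDA, plus ROS generation. Data are mean ± S.E., one-way ANOVA with Bonferroni.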

[3] = Toxicity in Swiss albino mouse assessed as effect on body weight at 50 mg/kg, ip administered for 5 days and observed for 30 days; assay type: organism-based; conditions: in vivo, 720 h, time 30 day
In short: (§2)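 Albino mice received the compound at 50 mg/kg/day i.p. daily for 5 days, with 10% DMSO i.p. daily as vehicle control; 80 mice were randomised into four groups. Body weight was recorded weekly and survival was checked daily over 30 days. Mice were housed at 25 ± 5 °C, 60 ± 5% humidity and 12 h light/dark, with food and water ad libitum.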

[4] = Toxicity in non-irradiated Swiss albino mouse assessed as increase in ROS level at 50 mg/kg, ip administered for 5 days by ELISA; assay type: organism-based; conditions: in vivo, 120 h, time 5 day
In short: (§3)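 Non-irradiated mice were dosed 50 mg/kg/day i.p. (vehicle 10% DMSO) for 5 days and compared with vehicle controls. On day 3, five mice per group were anesthetized with urethane. Liver homogenates (ice-cold 0.1 M PBS pH 7.4, stored −80 °C) were assayed for Nrf2 and NQO1 by ELISA, for MDA as lipid peroxide marker, and for ROS. Data are mean ± S.E., n = 5, ANOVA with Bonferroni.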

Nrf2 (Mus musculus) [5] = assay: Activation of Nrf2 in mouse Hepa1c1c7 cells assessed as increase in NQO1 activity using menadione as substrate incubated for 20 mins followed by substrate addition and measured after 30 mins by spectrophotometry; conditions: filed as activator, time 50.0 min
[6] = Toxicity in Swiss albino mouse assessed as survival rate at 50 mg/kg, ip administered for 5 days and observed for 30 days; assay type: organism-based; conditions: in vivo, 720 h, time 30 day; in short: as §2
Mus musculus [7] = assay: Effect on hematopoiesis in gamma-irradiated Swiss albino mouse assessed as increase in radiation-reduced RBC count at 50 mg/kg, ip administered for 5 days and irradiated with gamma radiation after 1 hr of compound administration by automated micro-analyzer; assay type: functional, organism-based; conditions: time 5.0 day
In short: (§4)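 Dosing was i.p. 50 mg/kg/day in 10% DMSO for 5 days, followed 1 h after the final injection by 7 Gy whole-body 137Cs gamma irradiation. Complete blood count with platelets (RBC, HGB, PLT, WBC) was done on an automated analyzer 3 days after irradiation. Data are mean ± S.E.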

Mus musculus [8] = assay: Effect on hematopoiesis in gamma-irradiated Swiss albino mouse assessed as increase in radiation-reduced HGB count at 50 mg/kg, ip administered for 5 days and irradiated with gamma radiation after 1 hr of compound administration by automated micro-analyzer; assay type: functional, organism-based; conditions: time 5.0 day; in short: as §4
Nrf2 (Mus musculus) [9] = assay: Activation of Nrf2 in mouse Hepa1c1c7 cells assessed as increase in NQO1 activity at 2.5 uM using menadione as substrate incubated for 20 mins followed by substrate addition and measured after 30 mins by spectrophotometry relative to control; conditions: filed as activator, time 50.0 min
Nrf2 (Mus musculus) [10] = assay: Activation of Nrf2 in mouse Hepa1c1c7 cells assessed as increase in NQO1 activity at 5 uM using menadione as substrate incubated for 20 mins followed by substrate addition and measured after 30 mins by spectrophotometry relative to control; conditions: filed as activator, time 50.0 min
[11] = target: Nuclear factor erythroid 2-related factor 2 (Mus musculus) (UniProt Q60795); assay: Activation of Nrf2 in mouse Hepa1c1c7 cells assessed as increase in NQO1 activity at 40 uM using menadione as substrate incubated for 20 mins followed by substrate addition and measured after 30 mins by spectrophotometry relative to control; conditions: filed as activator, time 50.0 min
Sequence of Nuclear factor erythroid 2-related factor 2 (Mus musculus) (Q60795 whole entry, looked up): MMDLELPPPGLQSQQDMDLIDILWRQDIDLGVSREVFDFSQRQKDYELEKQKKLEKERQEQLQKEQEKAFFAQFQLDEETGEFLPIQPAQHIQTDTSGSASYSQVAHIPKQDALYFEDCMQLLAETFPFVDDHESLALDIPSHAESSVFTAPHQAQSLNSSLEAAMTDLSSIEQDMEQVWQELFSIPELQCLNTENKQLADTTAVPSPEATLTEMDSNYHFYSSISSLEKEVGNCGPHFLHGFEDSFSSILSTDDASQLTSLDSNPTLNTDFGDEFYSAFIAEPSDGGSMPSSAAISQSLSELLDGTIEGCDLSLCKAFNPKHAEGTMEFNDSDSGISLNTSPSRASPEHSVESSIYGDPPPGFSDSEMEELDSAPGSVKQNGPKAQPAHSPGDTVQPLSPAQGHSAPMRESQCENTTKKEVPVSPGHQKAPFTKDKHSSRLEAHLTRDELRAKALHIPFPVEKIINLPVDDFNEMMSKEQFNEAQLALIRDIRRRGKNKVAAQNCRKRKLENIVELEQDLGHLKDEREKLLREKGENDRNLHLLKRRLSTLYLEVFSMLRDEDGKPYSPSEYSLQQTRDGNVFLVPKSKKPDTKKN

[12] = Toxicity in ip dosed Swiss albino mouse; assay type: organism-based; conditions: in vivo
Nrf2 (Mus musculus) [13] = assay: Activation of Nrf2 in mouse Hepa1c1c7 cells assessed as increase in NQO1 activity at 1.25 uM using menadione as substrate incubated for 20 mins followed by substrate addition and measured after 30 mins by spectrophotometry relative to control; conditions: filed as activator, time 50.0 min
Mus musculus [14] = assay: Effect on hematopoiesis in gamma-irradiated Swiss albino mouse assessed as increase in radiation-reduced PLT count at 50 mg/kg, ip administered for 5 days and irradiated with gamma radiation after 1 hr of compound administration by automated micro-analyzer; assay type: functional, organism-based; conditions: time 5.0 day; in short: as §4
Mus musculus [15] = assay: Antioxidant activity against radiation-induced Swiss albino mouse assessed as decrease in ROS level in liver at 50 mg/kg, ip administered for 5 days and irradiated with gamma radiation after 1 hr of compound administration by ELISA relative to control; assay type: functional; set-up: scale not given: the % may be the effect or the level left; conditions: time 5 day; in short: as §1
Nrf2 (Mus musculus) [16] = assay: Activation of Nrf2 in mouse Hepa1c1c7 cells assessed as increase in NQO1 activity at 0.313 uM using menadione as substrate incubated for 20 mins followed by substrate addition and measured after 30 mins by spectrophotometry relative to control; conditions: filed as activator, time 50.0 min
Nrf2 (Mus musculus) [17] = assay: Activation of Nrf2 in mouse Hepa1c1c7 cells assessed as increase in NQO1 activity at 0.625 uM using menadione as substrate incubated for 20 mins followed by substrate addition and measured after 30 mins by spectrophotometry relative to control; conditions: filed as activator, time 50.0 min
Nrf2 (Mus musculus) [18] = assay: Activation of Nrf2 in mouse Hepa1c1c7 cells assessed as increase in NQO1 activity at 20 uM using menadione as substrate incubated for 20 mins followed by substrate addition and measured after 30 mins by spectrophotometry relative to control; conditions: filed as activator, time 50.0 min
[19] = Toxicity in non-irradiated Swiss albino mouse assessed as increase in NQO1 level at 50 mg/kg, ip administered for 5 days by ELISA; assay type: organism-based; conditions: in vivo, 120 h, time 5 day; in short: as §3
[20] = Toxicity in non-irradiated Swiss albino mouse assessed as decrease in Nrf2 level at 50 mg/kg, ip administered for 5 days by ELISA; assay type: organism-based; conditions: in vivo, 120 h, time 5 day; in short: as §3
Mus musculus [21] = assay: Antioxidant activity against radiation-induced Swiss albino mouse assessed as decrease in NQO1 level in liver at 50 mg/kg, ip administered for 5 days and irradiated with gamma radiation after 1 hr of compound administration by ELISA relative to control; assay type: functional; set-up: scale not given: the % may be the effect or the level left; conditions: time 5 day; in short: as §1
Mus musculus [22] = assay: Antioxidant activity against radiation-induced Swiss albino mouse assessed as decrease in MDA level in liver at 50 mg/kg, ip administered for 5 days and irradiated with gamma radiation after 1 hr of compound administration by ELISA relative to control; assay type: functional; set-up: scale not given: the % may be the effect or the level left; conditions: time 5 day; in short: as §1
Nrf2 (Mus musculus) [23] = assay: Activation of Nrf2 in mouse Hepa1c1c7 cells assessed as increase in NQO1 activity at 10 uM using menadione as substrate incubated for 20 mins followed by substrate addition and measured after 30 mins by spectrophotometry relative to control; conditions: filed as activator, time 50.0 min
[24] = Toxicity in non-irradiated Swiss albino mouse assessed as effect on MDA level at 50 mg/kg, ip administered for 5 days by ELISA; assay type: organism-based; conditions: in vivo, 120 h, time 5 day; in short: as §3

## COc1cc(NC(=O)CSc2nc3c(I)cc(I)cc3c(=O)n2-c2ccc(S(N)(=O)=O)cc2)cc(OC)c1OC
[1]
  Activity: Non-Toxic
Mus musculus [2]
  Activity: 19%
[3]
  Activity: Non-Toxic
[4]
  Activity: Non-Toxic
Nrf2 (Mus musculus) [5]
  Activity: Dose-dependent effect
  CD: 20 µM
[6]
  Activity: Non-Toxic
Mus musculus [7]
  Activity: Active
Mus musculus [8]
  Activity: Active
Nrf2 (Mus musculus) [9]
  T/C: 1.16
Nrf2 (Mus musculus) [10]
  T/C: 1.24
[11]
  T/C: 2.42
[12]
  LD50: 500 mg/kg
Nrf2 (Mus musculus) [13]
  T/C: 1.1
Mus musculus [14]
  Activity: Active
Mus musculus [15]
  Activity: 23%
Nrf2 (Mus musculus) [16]
  T/C: 1.02
Nrf2 (Mus musculus) [17]
  T/C: 1.08
Nrf2 (Mus musculus) [18]
  T/C: 1.98
[19]
  Activity: Non-Toxic
[20]
  Activity: Non-Toxic
Mus musculus [21]
  Activity: 30%
Mus musculus [22]
  Activity: 28%
Nrf2 (Mus musculus) [23]
  T/C: 1.43
[24]
  Activity: Non-Toxic
